Laboratory results taken from ChEMBL document CHEMBL5321236, “Fluoro-labelled sp2-iminoglycolipids with immunomodulatory properties” (Eur J Med Chem, 2023).
Calls of active or inactive are those of the source. No cut-off for these calls is given here.

Experiments:
WiDr = experiment: Growth inhibition of human WiDr cells measured after 48 hrs by SRB colorimetric assay; type: functional
Procedure, shortened: (§1)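 NCI-based protocol with sulforhodamine B read-out. Seeded 2500 (A549, HBL-100, HeLa, SW1573), 5000 (T-47D, WiDr, SW1573/P-gp) or 7000 (BJ-hTERT) cells/well. Exposed 48 h to serial decimal dilutions, 0.001–100 μM, from 40 mM DMSO stock. GI50 by NCI formulas; mean of three or more experiments ± SD.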

A549 = experiment: Growth inhibition of human A549 cells measured after 48 hrs by SRB colorimetric assay; type: functional; procedure, shortened: as §1
HBL-100 = experiment: Growth inhibition of human HBL-100 cells measured after 48 hrs by SRB colorimetric assay; type: functional; procedure, shortened: as §1
SW1573 [1] = experiment: Growth inhibition of human SW1573 cells measured after 48 hrs by SRB colorimetric assay; type: functional; procedure, shortened: as §1
T47D = experiment: Growth inhibition of human T47D cells measured after 48 hrs by SRB colorimetric assay; type: functional; procedure, shortened: as §1
HeLa = experiment: Growth inhibition of human HeLa cells measured after 48 hrs by SRB colorimetric assay; type: functional; procedure, shortened: as §1
[2] = target: Mitogen-activated protein kinase 14 (Mus musculus) (UniProt P47811); experiment: Inhibition of LPS-stimulated p38 alpha phosphorylation in mouse BV-2 cells at 10 uM measured after 30 mins by Western blot analysis; type: cell-based
Procedure, shortened: (§2)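 Bv.2 cells exposed with or without LPS for 15–90 min. Protein extracts run on SDS-PAGE, blotted to PVDF, probed with anti-phospho-p38α MAPK and anti-total p38α MAPK (1:1000), ECL detection. Quantified by densitometry, mean ± SEM, n = 3.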

BV-2 [3] = experiment: Antiinflammatory activity in mouse BV-2 cells assessed as restoration of […] expression level at 10 uM incubated for 24 hrs with LPS stimulation by qRT-PCR analysis; type: functional, cell-based
Procedure, shortened: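 Bv.2 microglia stimulated with LPS 200 ng/mL with or without compound at 10 μM for 24 h. Arg1 mRNA measured by qRT-PCR, Actinb as housekeeping gene, 2^-ΔΔCT method, fold change relative to basal. n ≥ 4 independent experiments in triplicate.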

BV-2 [4] = experiment: Protection against LPS induced inflammation in mouse BV-2 cells assessed as decrease in IL1-beta mRNA expression at 10 uM incubated for 24 hrs with LPS stimulation by qRT-PCR analysis
BV-2 [5] = experiment: Protection against LPS induced inflammation in mouse BV-2 cells assessed as decrease in Tnf-alpha mRNA expression at 10 uM incubated for 24 hrs with LPS stimulation by qRT-PCR analysis
[6] = target: Mitogen-activated protein kinase 14 (Mus musculus) (UniProt P47811); experiment: Inhibition of LPS-stimulated p38 alpha phosphorylation in mouse BV-2 cells at 10 uM measured after 60 to 90 mins by Western blot analysis; type: cell-based; conditions: time 60-90 min; procedure, shortened: as §2
BV-2 [7] = experiment: Cytotoxicity against mouse BV-2 cells at 10 uM measured after 24 hr by crystal violet staining based analysis; type: toxicity, cell-based; conditions: bv-2, 24 h
Procedure, shortened: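 Bv.2 cells grown to 70% confluence, exposed 24 h in serum-free medium to 0.1, 1.0, 10 and 25 μM. Fixed with 1% glutaraldehyde, stained with 0.1% crystal violet, dye released in 10% acetic acid, absorbance 590 nm. Mean ± SEM, n ≥ 3 independent experiments.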

SW1573 [8] = experiment: Growth inhibition of human SW1573 cells measured after 48 hrs in absence of verapamil by SRB colorimetric assay; type: functional
Procedure, shortened: as §1, with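 “read-out. Cells grown in RPMI 1640 with 5% FBS and 1 mM glutamine at 37 °C, 5% CO₂.” for “read-out.”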

SW1573 [9] = experiment: Growth inhibition of human SW1573 cells measured after 48 hrs in presence of verapamil by SRB colorimetric assay; type: functional
Procedure, shortened: as §1, with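 “read-out. Cells grown in RPMI 1640 with 5% FBS and 1 mM glutamine at 37 °C, 5% CO₂.” for “read-out.”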

[10] = Resistance factor, ratio of GI50 for growth inhibition of human SW1573 cells overexpressing P-glycoprotein measured after 48 hrs in presence of verapamil to GI50 for growth inhibition of human SW1573 cells measured after 48 hrs in presence of verapamil; type: functional
Procedure, shortened: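 SW1573 parental and P-gp-overexpressing cells given 48 h exposure to serial dilutions (0.001–100 μM) in medium containing verapamil at a final 10 μM as P-gp transport inhibitor. SRB read-out, GI50 by NCI formulas. Resistance factor taken as GI50 in SW1573/P-gp divided by GI50 in SW1573.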

[11] = Resistance factor, ratio of GI50 for growth inhibition of human SW1573 cells overexpressing P-glycoprotein measured after 48 hrs in absence of verapamil to GI50 for growth inhibition of human SW1573 cells measured after 48 hrs in absence of verapamil; type: functional
Procedure, shortened: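 Resistance factor: GI50 in P-gp-overexpressing SW1573 divided by GI50 in parental SW1573, each from 48 h SRB growth-inhibition assay without verapamil. Values are means of three or more independent experiments.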

SW1573 [12] = experiment: Growth inhibition of human SW1573 cells overexpressing P-glycoprotein measured after 48 hrs in presence of verapamil by SRB colorimetric assay; type: functional
Procedure, shortened: as §1, with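 “read-out. Cells grown in RPMI 1640 with 5% FBS and 1 mM glutamine at 37 °C, 5% CO₂.” for “read-out.”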

SW1573 [13] = experiment: Growth inhibition of human SW1573 cells overexpressing P-glycoprotein measured after 48 hrs in absence of verapamil by SRB colorimetric assay; type: functional
Procedure, shortened: as §1, with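 “read-out. Cells grown in RPMI 1640 with 5% FBS and 1 mM glutamine at 37 °C, 5% CO₂.” for “read-out.”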

Chain of Mitogen-activated protein kinase 14 (Mus musculus) (P47811 whole entry): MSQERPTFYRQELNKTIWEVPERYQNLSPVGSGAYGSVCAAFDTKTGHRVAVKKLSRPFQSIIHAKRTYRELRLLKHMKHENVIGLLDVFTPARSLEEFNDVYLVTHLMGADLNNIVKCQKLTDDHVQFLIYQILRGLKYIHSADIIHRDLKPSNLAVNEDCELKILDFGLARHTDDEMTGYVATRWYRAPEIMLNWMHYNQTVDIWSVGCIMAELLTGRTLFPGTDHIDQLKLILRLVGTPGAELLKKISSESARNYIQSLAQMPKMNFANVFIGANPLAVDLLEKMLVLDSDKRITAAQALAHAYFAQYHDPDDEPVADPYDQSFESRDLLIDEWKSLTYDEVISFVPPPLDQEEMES

SMILES | GI50 (WiDr) [µM] | GI50 (A549) [µM] | GI50 (HBL-100) [µM] | GI50 (SW1573 [1]) [µM] | GI50 (T47D) [µM] | GI50 (HeLa) [µM] | inhibition [2] | Activity (BV-2 [3]) | Activity (BV-2 [4]) | Activity (BV-2 [5]) | inhibition [6] | Activity (BV-2 [7]) | GI50 (SW1573 [8]) [µM] | GI50 (SW1573 [9]) [µM] | RatioGI50 [10] | RatioGI50 [11] | GI50 (SW1573 [12]) [µM] | GI50 (SW1573 [13]) [µM]
O=c1[nH]cc(F)c(=O)[nH]1 [FLUOROURACIL] | 49 | 2.2 | 5.5 | 4.3 | 47 | 15 |  |  |  |  |  |  |  |  |  |  |  | 
CCCCCCCCCCCCS(=O)(=O)[C@@H]1[C@H](F)[C@@H](OCc2ccccc2)[C@H](O)[C@H]2COC(=O)N21 | 3.6 | 4.3 | 4.2 | 4.2 | 9.7 | 3.3 | inactive | Active | Active | Active | inactive | Non-Toxic |  |  |  |  |  | 
CCCCCCCCCCCCS(=O)(=O)[C@@H]1[C@@H](OC)[C@@H](O)[C@H](O)[C@H]2COC(=O)N21 | 21 | 15 | 20 | 21 | 17 | 20 |  |  |  |  |  |  |  |  |  |  |  | 
CCCCCCCCCCCCS(=O)(=O)[C@@H]1[C@H](O)[C@@H](OCc2ccccc2)[C@H](O)[C@H]2COC(=O)N21 | 13 | 7.1 | 15 | 10 | 14 | 9.2 |  |  | Active | Active |  | Non-Toxic |  |  |  |  |  | 
O=C1OC[C@@H]2[C@@H](O)[C@H](OCc3ccccc3)[C@H](F)[C@@H](O)N12 | > 100 | > 100 | > 100 | > 100 | > 100 | > 100 |  |  |  |  |  |  |  |  |  |  |  | 
CCCCCCCCCCCCS(=O)(=O)[C@@H]1[C@@H](F)[C@@H](O)[C@H](O)[C@H]2COC(=O)N21 | 4.3 | 2.9 | 7.4 | 3.6 | 10 | 3.1 |  |  |  |  |  |  |  |  |  |  |  | 
O=C1OC[C@@H]2[C@@H](O)[C@H](OCc3ccccc3)[C@@H](F)[C@@H](O)N12 | > 100 | > 100 | > 100 | > 100 | > 100 | > 100 |  |  |  |  |  |  |  |  |  |  |  | 
CCCCCCCCCCCCS[C@@H]1[C@@H](O)[C@@H](O)[C@H](O)[C@H]2COC(=O)N21 | 23 | 18 | 26 | 25 | 25 | 19 |  |  |  |  |  |  |  |  |  |  |  | 
CCCCCCCCCCCCS(=O)(=O)[C@@H]1[C@@H](F)[C@@H](OCc2ccccc2)[C@H](O)[C@H]2COC(=O)N21 | 4.3 | 4.2 | 3.4 | 4.5 | 3.8 | 3.6 |  |  |  |  |  |  |  |  |  |  |  | 
CC(=O)O[C@H]1C(=O)[C@@]2(C)[C@H]([C@H](OC(=O)c3ccccc3)[C@]3(O)C[C@H](OC(=O)[C@H](O)[C@@H](NC(=O)c4ccccc4)c4ccccc4)C(C)=C1C3(C)C)[C@]1(OC(C)=O)CO[C@@H]1C[C@@H]2O [PACLITAXEL] |  |  |  |  |  |  |  |  |  |  |  |  | 0.00053 | 0.00046 | 0.7 | 564 | 0.00031 | 0.3
CCCCCCCCCCCCS[C@@H]1[C@@H](F)[C@@H](OCc2ccccc2)[C@H](O)[C@H]2COC(=O)N21 | 18 | 13 | 18 | 18 | 20 | 19 |  |  |  |  |  |  |  |  |  |  |  | 
O=C1OC[C@@H]2[C@@H](O)[C@H](O)[C@@H](O)[C@@H](O)N12 | > 100 | > 100 | > 100 | > 100 | > 100 | > 100 |  |  |  |  |  |  |  |  |  |  |  | 
CCCCCCCCCCCCS[C@@H]1[C@H](F)[C@@H](O)[C@H](O)[C@H]2COC(=O)N21 | 21 | 17 | 22 | 22 | 21 | 19 |  |  | Active | Active |  | Non-Toxic |  |  |  |  |  | 
O=C1OC[C@@H]2[C@@H](O)[C@H](O)[C@H](O)[C@@H](O)N12 | > 100 | > 100 | > 100 | > 100 | > 100 | > 100 |  |  |  |  |  |  |  |  |  |  |  | 
O=C1OC[C@@H]2[C@@H](O)[C@H](O)[C@H](F)[C@@H](O)N12 | > 100 | > 100 | > 100 | > 100 | > 100 | > 100 |  |  |  |  |  |  |  |  |  |  |  | 
CCCCCCCCCCCCS[C@@H]1[C@H](O)[C@@H](O)[C@H](O)[C@H]2COC(=O)N21 | 18 | 16 | 17 | 18 | 18 | 17 |  |  |  |  |  |  |  |  |  |  |  | 
O=C1OC[C@@H]2[C@@H](O)[C@H](O)[C@@H](F)[C@@H](O)N12 | > 100 | > 100 | > 100 | > 100 | > 100 | > 100 |  |  | Active | Active |  | Non-Toxic |  |  |  |  |  | 
CCCCCCCCCCCCS[C@@H]1[C@H](F)[C@@H](OCc2ccccc2)[C@H](O)[C@H]2COC(=O)N21 | 20 | 18 | 19 | 19 | 18 | 13 |  |  |  |  |  |  |  |  |  |  |  | 
